# Source: PubChem BioAssay (several laboratories)
# PolyA inh = blocks polyadenylation in yeast reporter cells; S. cerevisiae SKY197-pL101 polyadenylation reporter, beta-gal luminescence; efflux-impaired pdr1/pdr3 knockout yeast; score 100 = 6 SD above DMSO; activity score, % at 12 µM; 300,000 compounds, 0.02% hits; AID 1875;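 active = lowest replicate activity score at least 50, where 100 means six control SD above control mean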;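 also: yeast exposed to compound for 9 h at 30 °C; higher score means more reporter readthrough which indicates perturbed polyadenylation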
# NLRP3 yeast inh = blocks the NALP3 inflammasome reconstituted in yeast; Yeast reconstituted NLRP3/ASC/caspase-1, beta-gal luminescence, 24 h; inhibition, % at 10 µM; 330,000 compounds, 0.39% hits; AID 2825;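 active = inhibition of 50% or more; inactive = inhibition below 50%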;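 also: plate controls were induced DMSO wells for no effect and uninduced yeast grown without galactose for full effect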
# T cruzi inh = T. cruzi replication inhibition; T. cruzi beta-gal in NIH3T3, luminescence, 90 h; inhibition, % (no concentration beside the values); 300,000 compounds, 1.4% hits;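 active = mean inhibition across valid replicates above about 55%, limit read from the data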;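 also: signal also drops with host cell toxicity which is not excluded here; 0% = plate median of DMSO wells and 100% = zero luminescence signal; higher percent means less beta-gal luminescence so fewer parasites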
#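 Material: NIH/3T3 host cells with β-galactosidase reporter T. cruzi; Input: 5,000 host fibroblasts per well; Medium: DMEM, 2% fetal bovine serum; Compound: 50 nL DMSO compound solution per well; Schedule: 3 h host attachment, then at least 90 h co-culture; Detection: luminescent β-galactosidase signal after 60 min lysis.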
# Lmaj promast = Leishmania major promastigote growth inhibition; Leishmania major promastigotes, resazurin fluorescence viability; 200,000 compounds, 9% hits; inhibition, % at 10 µM; in the data active = inhibition above about 50%;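 also: promastigotes grown with compound for 44 hours at 28 °C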
# Calb FLC = C. albicans growth modulation with fluconazole | C. albicans CaCi-2 (fluconazole-resistant clinical isolate) + fluconazole, Alamar Blue growth, 48 h | growth inhibition, % (concentration not given with the values) | 300,000 compounds, 0.57% hits | AID 1979;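 active = growth inhibition above about 58% in most replicates, limit read from the data, passing the limit was not always enough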;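 also: all wells also contain fluconazole at 8 µg/ml as a sub-toxic cotreatment; 0% = median of DMSO wells and 100% = median of geldanamycin control wells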
# NALP1 inh = NALP1 inhibition; inhibition, % at 10 µM; 280,000 compounds, 0.61% hits; S. cerevisiae NALP1/ASC/caspase-1 growth, X-gal OD620, 72 h; in the data active = inhibition mostly above about 24%, no sharp cut-off; inactive = mostly below about 32%
# Lmaj promast 1uM = blocks Leishmania major promastigote growth at 1 uM, repeat screen | shares compounds with Lmaj promast | AID 1258 | 1,100 compounds, 13% hits | L. major promastigote growth, resazurin fluorescence, 48 h | inhibition, % at 1 µM;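 active = inhibition above about 50% in both repeat tests, limit read from the data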
# * hit, by the source's call; ? = inconclusive; · = no result shown. This is one part of a sample in which hits are shown more often than they occur.
SMILES,PolyA inh,NLRP3 yeast inh,T cruzi inh,Lmaj promast,Calb FLC,NALP1 inh,Lmaj promast 1uM
N=C(N)SCc1cn(-c2ccccc2)nc1-c1ccc(Br)cc1,1,·,55*,101*,-22,-1,79*
N#Cc1ccc(CN2CCN(C(=O)CCNS(=O)(=O)c3ccc(F)c(Cl)c3)CC2)cc1,·,18,·,·,·,·,·
CN(Cc1ccc(OCC(O)CN(C)Cc2ccccc2)cc1)Cc1nccn1C (stereo unspecified),12,18,6,·,1,·,·
O=C(O)CC1CCC(=C(Cl)Cl)C1 (stereo unspecified),·,-18,·,95*,·,-3,-8
Cc1cc(C)cc(NC(=O)CSc2ncc(S(=O)(=O)c3ccccc3)c(=O)[nH]2)c1,6,-3,-12,53*,28,-1,·
C(=C\c1ccco1)/C1=NN(c2ccccc2)C(c2ccco2)C1 (stereo unspecified),-9,-1,-9,7,-11,34,·
Cc1nn(C(C)(C)C)c(OC(=O)C2CCCC2)c1S(=O)(=O)c1ccccc1,-10,·,-2,62*,3,14,0
CCOc1ccc(S(=O)(=O)N2Cc3ccccc3CC2C(=O)NCCCn2ccnc2)cc1 (stereo unspecified),4,13,16,98*,30,10,-8
CN(CC1CCCN(CCc2ccc(Cl)cc2)C1)C(=O)c1ccc2nc[nH]c2c1 (stereo unspecified),19,8,45,·,1,4,·
O=C(NNC(=S)Nc1cccc(Cl)c1)c1ccccc1,-21,23,-11,·,5,7,·
Cc1cccnc1NC(=O)C1COc2ccccc2O1 (stereo unspecified),8,16,-2,4,0,2,·
Cc1[nH]c2ccccc2c1C(c1ccccn1)N1CCC(C(N)=O)CC1 (stereo unspecified),-10,8,-4,60*,9,9,5
CC(C)(c1ccccc1)c1ccc(OCCn2cnc3ccccc3c2=O)cc1,-2,3,18,-1,1,9,·
CC(C)N=C(NS(=O)(=O)c1ccccc1)C(Cl)(Cl)Cl,-8,24,13,85*,-36,43,?
CC(C)=CC(=O)Nc1ccc(Br)cc1,0,37,-9,4,-21,·,·
CCCCSc1nnc([C@H](CC(C)C)NC(=O)OC(C)(C)C)o1,-15,16,2,76*,5,-3,30
COc1ccc(N(C(=O)COc2cccc(C)c2)S(=O)(=O)c2ccc(C)cc2)cc1,10,-7,-13,52*,5,32,-12
c1ccc(COn2nnc3ccccc32)c(COn2nnc3ccccc32)c1,-29,37,7,87*,-1,10,-9
Cc1ccc(/C=N/N2CCN(Cc3cccc4ccccc34)CC2)s1,-3,6,12,·,-21,·,·
CC(=O)Nc1ccc(S(=O)(=O)N2CCN(c3ccc([N+](=O)[O-])cc3)CC2)cc1,-8,28,-10,·,0,8,·
COC(=O)c1ccc(CN(Cc2ccc(C(=O)OC)o2)C(C)(C)C)o1,-2,9,-2,97*,-2,-4,-12
O=[N+]([O-])c1ccc(N2CCN(C(=S)NCc3ccc(Cl)cc3)CC2)cc1,-63,30,57*,68*,-5,0,-12
O=C/C(=C\Nc1ccccn1)c1nc2cc(Cl)ccc2o1,-1,17,-22,72*,-5,32,-1
CCC(C)[C@H](NC(=O)NCCCn1ccnc1)C(=O)OC (stereo partly specified),6,1,-11,52*,-7,33,-7
CN1CCN2c3ccccc3Cc3ccccc3C2C1 (stereo unspecified),28,12,-3,54*,·,20,-22
COC(=O)c1cccc(Cn2c(Cl)c(/C=N/Nc3ccccc3C)sc2=O)c1,12,·,50,58*,-6,21,64*
Clc1ccc2[nH]cc(-c3nnnn3-c3ccc4ccccc4c3)c2c1,-17,-9,69*,99*,9,44,86*
CCc1ccc(-c2cc(C)no2)cc1S(=O)(=O)N1CCN(C(=O)c2ccco2)CC1,5,0,7,·,2,14,·
